In ChEMBL document CHEMBL5058577, “EUbOPEN Chemogenomics Library 2 (Multiplex)” (2022):

Test system: HEK-293T
Test: Multiplex assay against HEK293T
Format: toxicity, cell-based
Conditions: human
Outline: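 Imaging took place on a CQ1 microscope at 37°C and 5% CO2 once compound had been added to live cells stained at seeding with Hoechst33342, BioTracker Green Microtubule Cytoskeleton Dye, MitoTracker Red and Annexin V Alexa Fluor 680. CellPathfinder machine-learning gating classed cells as Hoechst high-intensity objects or normal cells, classed normal cells as having healthy, pyknosed or fragmented nuclei, and classed pyknosed cells as mitotic or apoptotic. Tubulin, mitochondrial-mass and membrane-permeability phenotypes are per cents of the healthy-nucleus cells.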

[1] = 12 h, 1 µM, compound concentration 1 uM, replicate 1
[2] = 12 h, 1 µM, compound concentration 1 uM, replicate 2
[3] = 12 h, 10 µM, compound concentration 10 uM, replicate 1
[4] = 12 h, 10 µM, compound concentration 10 uM, replicate 2
[5] = 24 h, 1 µM, compound concentration 1 uM, replicate 1
[6] = 24 h, 1 µM, compound concentration 1 uM, replicate 2
[7] = 24 h, 10 µM, compound concentration 10 uM, replicate 1
[8] = 24 h, 10 µM, compound concentration 10 uM, replicate 2
[9] = 48 h, 1 µM, compound concentration 1 uM, replicate 1
[10] = 48 h, 1 µM, compound concentration 1 uM, replicate 2
[11] = 48 h, 10 µM, compound concentration 10 uM, replicate 1
[12] = 48 h, 10 µM, compound concentration 10 uM, replicate 2

SMILES: Cc1ccc(C(C)(O)c2nc3ccccc3s2)c(C)c1 (centres undefined)
- Population Apoptotic (%) [1]: 30%
- Population Fragmented Nuclei (%) [1]: 19%
- Population Healthy Nuclei (%) [1]: 72%
- Population Hoechst High Intensity Objects (%) [1]: 4%
- Population Membrane Permeable-Phenotype (%) [1]: 1%
- Population Mitochondria Different-Phenotype (%) [1]: 36%
- Population Mitotic Cells (%) [1]: 70%
- Population Normal (%) [1]: 95%
- Population Pyknosed Nuclei (%) [1]: 8%
- Population Tubulin-Different-Phenotype (%) [1]: 30%
- Total Cell Count [1]: 483
- Population Apoptotic (%) [2]: 41%
- Population Fragmented Nuclei (%) [2]: 4%
- Population Healthy Nuclei (%) [2]: 79%
- Population Hoechst High Intensity Objects (%) [2]: 5%
- Population Membrane Permeable-Phenotype (%) [2]: 0%
- Population Mitochondria Different-Phenotype (%) [2]: 63%
- Population Mitotic Cells (%) [2]: 58%
- Population Normal (%) [2]: 94%
- Population Pyknosed Nuclei (%) [2]: 16%
- Population Tubulin-Different-Phenotype (%) [2]: 25%
- Total Cell Count [2]: 308
- Population Apoptotic (%) [3]: 56%
- Population Fragmented Nuclei (%) [3]: 5%
- Population Healthy Nuclei (%) [3]: 82%
- Population Hoechst High Intensity Objects (%) [3]: 8%
- Population Membrane Permeable-Phenotype (%) [3]: 0%
- Population Mitochondria Different-Phenotype (%) [3]: 62%
- Population Mitotic Cells (%) [3]: 43%
- Population Normal (%) [3]: 91%
- Population Pyknosed Nuclei (%) [3]: 12%
- Population Tubulin-Different-Phenotype (%) [3]: 44%
- Total Cell Count [3]: 412
- Population Apoptotic (%) [4]: 36%
- Population Fragmented Nuclei (%) [4]: 7%
- Population Healthy Nuclei (%) [4]: 78%
- Population Hoechst High Intensity Objects (%) [4]: 7%
- Population Mitochondria Different-Phenotype (%) [4]: 72%
- Population Mitotic Cells (%) [4]: 63%
- Population Normal (%) [4]: 92%
- Population Pyknosed Nuclei (%) [4]: 13%
- Population Tubulin-Different-Phenotype (%) [4]: 25%
- Total Cell Count [4]: 318
- Population Apoptotic (%) [5]: 26%
- Population Fragmented Nuclei (%) [5]: 18%
- Population Healthy Nuclei (%) [5]: 73%
- Population Hoechst High Intensity Objects (%) [5]: 3%
- Population Membrane Permeable-Phenotype (%) [5]: 1%
- Population Mitochondria Different-Phenotype (%) [5]: 15%
- Population Mitotic Cells (%) [5]: 73%
- Population Normal (%) [5]: 96%
- Population Pyknosed Nuclei (%) [5]: 8%
- Population Tubulin-Different-Phenotype (%) [5]: 11%
- Total Cell Count [5]: 645
- Population Apoptotic (%) [6]: 32%
- Population Fragmented Nuclei (%) [6]: 6%
- Population Healthy Nuclei (%) [6]: 85%
- Population Membrane Permeable-Phenotype (%) [6]: 0%
- Population Mitochondria Different-Phenotype (%) [6]: 36%
- Population Mitotic Cells (%) [6]: 67%
- Population Pyknosed Nuclei (%) [6]: 7%
- Population Tubulin-Different-Phenotype (%) [6]: 16%
- Total Cell Count [6]: 447
- Population Apoptotic (%) [7]: 28%
- Population Fragmented Nuclei (%) [7]: 6%
- Population Healthy Nuclei (%) [7]: 82%
- Population Hoechst High Intensity Objects (%) [7]: 8%
- Population Membrane Permeable-Phenotype (%) [7]: 0%
- Population Mitochondria Different-Phenotype (%) [7]: 42%
- Population Mitotic Cells (%) [7]: 71%
- Population Normal (%) [7]: 91%
- Population Pyknosed Nuclei (%) [7]: 11%
- Population Tubulin-Different-Phenotype (%) [7]: 34%
- Total Cell Count [7]: 487
- Population Apoptotic (%) [8]: 36%
- Population Fragmented Nuclei (%) [8]: 10%
- Population Healthy Nuclei (%) [8]: 78%
- Population Hoechst High Intensity Objects (%) [8]: 6%
- Population Mitochondria Different-Phenotype (%) [8]: 63%
- Population Mitotic Cells (%) [8]: 63%
- Population Normal (%) [8]: 93%
- Population Pyknosed Nuclei (%) [8]: 10%
- Population Tubulin-Different-Phenotype (%) [8]: 23%
- Total Cell Count [8]: 379
- Population Apoptotic (%) [9]: 17%
- Population Fragmented Nuclei (%) [9]: 20%
- Population Healthy Nuclei (%) [9]: 73%
- Population Hoechst High Intensity Objects (%) [9]: 2%
- Population Membrane Permeable-Phenotype (%) [9]: 1%
- Population Mitochondria Different-Phenotype (%) [9]: 15%
- Population Mitotic Cells (%) [9]: 82%
- Population Normal (%) [9]: 97%
- Population Pyknosed Nuclei (%) [9]: 5%
- Population Tubulin-Different-Phenotype (%) [9]: 12%
- Total Cell Count [9]: 964
- Population Apoptotic (%) [10]: 34%
- Population Fragmented Nuclei (%) [10]: 13%
- Population Healthy Nuclei (%) [10]: 78%
- Population Hoechst High Intensity Objects (%) [10]: 3%
- Population Mitochondria Different-Phenotype (%) [10]: 22%
- Population Mitotic Cells (%) [10]: 65%
- Population Normal (%) [10]: 96%
- Population Pyknosed Nuclei (%) [10]: 8%
- Population Tubulin-Different-Phenotype (%) [10]: 11%
- Total Cell Count [10]: 621
- Population Apoptotic (%) [11]: 33%
- Population Fragmented Nuclei (%) [11]: 14%
- Population Healthy Nuclei (%) [11]: 76%
- Population Hoechst High Intensity Objects (%) [11]: 2%
- Population Membrane Permeable-Phenotype (%) [11]: 0%
- Population Mitochondria Different-Phenotype (%) [11]: 28%
- Population Mitotic Cells (%) [11]: 66%
- Population Normal (%) [11]: 97%
- Population Pyknosed Nuclei (%) [11]: 9%
- Population Tubulin-Different-Phenotype (%) [11]: 18%
- Total Cell Count [11]: 713
- Population Apoptotic (%) [12]: 50%
- Population Fragmented Nuclei (%) [12]: 13%
- Population Healthy Nuclei (%) [12]: 80%
- Population Hoechst High Intensity Objects (%) [12]: 3%
- Population Membrane Permeable-Phenotype (%) [12]: 1%
- Population Mitochondria Different-Phenotype (%) [12]: 33%
- Population Mitotic Cells (%) [12]: 50%
- Population Normal (%) [12]: 96%
- Population Pyknosed Nuclei (%) [12]: 5%
- Population Tubulin-Different-Phenotype (%) [12]: 13%
- Total Cell Count [12]: 508

SMILES: CSCC[C@H](NC=O)C(=O)N[C@@H](CC(C)C)C(=O)N[C@@H](Cc1ccccc1)C(=O)O
- Population Mitochondria Different-Phenotype (%) [1]: 47%
- Population Tubulin-Different-Phenotype (%) [1]: 23%
- Total Cell Count [1]: 466
- Population Apoptotic (%) [2]: 28%
- Population Mitochondria Different-Phenotype (%) [2]: 57%
- Population Mitotic Cells (%) [2]: 71%
- Population Tubulin-Different-Phenotype (%) [2]: 16%
- Total Cell Count [2]: 437
- Population Mitochondria Different-Phenotype (%) [3]: 52%
- Population Tubulin-Different-Phenotype (%) [3]: 37%
- Total Cell Count [3]: 366
- Population Apoptotic (%) [4]: 54%
- Population Mitochondria Different-Phenotype (%) [4]: 64%
- Population Mitotic Cells (%) [4]: 45%
- Population Tubulin-Different-Phenotype (%) [4]: 31%
- Total Cell Count [4]: 375
- Population Apoptotic (%) [5]: 21%
- Population Mitochondria Different-Phenotype (%) [5]: 21%
- Population Mitotic Cells (%) [5]: 78%
- Population Tubulin-Different-Phenotype (%) [5]: 14%
- Total Cell Count [5]: 679
- Population Mitochondria Different-Phenotype (%) [6]: 37%
- Population Tubulin-Different-Phenotype (%) [6]: 12%
- Total Cell Count [6]: 550
- Population Apoptotic (%) [7]: 25%
- Population Mitochondria Different-Phenotype (%) [7]: 38%
- Population Mitotic Cells (%) [7]: 75%
- Population Tubulin-Different-Phenotype (%) [7]: 25%
- Total Cell Count [7]: 479
- Population Apoptotic (%) [8]: 36%
- Population Mitochondria Different-Phenotype (%) [8]: 53%
- Population Mitotic Cells (%) [8]: 64%
- Population Tubulin-Different-Phenotype (%) [8]: 22%
- Total Cell Count [8]: 490
- Population Apoptotic (%) [9]: 29%
- Population Mitochondria Different-Phenotype (%) [9]: 12%
- Population Tubulin-Different-Phenotype (%) [9]: 12%
- Total Cell Count [9]: 1154
- Population Apoptotic (%) [10]: 20%
- Population Mitochondria Different-Phenotype (%) [10]: 17%
- Population Mitotic Cells (%) [10]: 79%
- Total Cell Count [10]: 838
- Population Apoptotic (%) [11]: 28%
- Population Mitochondria Different-Phenotype (%) [11]: 24%
- Population Mitotic Cells (%) [11]: 71%
- Population Tubulin-Different-Phenotype (%) [11]: 12%
- Total Cell Count [11]: 704
- Population Apoptotic (%) [12]: 36%
- Population Mitochondria Different-Phenotype (%) [12]: 28%
- Population Mitotic Cells (%) [12]: 63%
- Population Tubulin-Different-Phenotype (%) [12]: 14%
- Total Cell Count [12]: 674
